Hits are enriched below; roughly 1.3% of the tested compounds scored in any of these assays.
NR2E3 ag-1 = activates human NR2E3 receptor; inhibition of corepressor binding, % at 3.98 µM; Q9Y5X4; AID 602229; 0.35% of 360,000 active; CHO-S Gal4-NCOR/VP16-NR2E3 two-hybrid, luciferase;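 active means inhibition above the mean of all tested compounds plus 3 SD, cut at about 70% in these data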;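 further: 0% = DMSO with NR2E3 transfected cells and 100% = cells lacking NR2E3 construct; higher means lower luciferase signal from less NR2E3 corepressor binding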
Target sequence (Q9Y5X4 whole entry, looked up, the tested form may be a part): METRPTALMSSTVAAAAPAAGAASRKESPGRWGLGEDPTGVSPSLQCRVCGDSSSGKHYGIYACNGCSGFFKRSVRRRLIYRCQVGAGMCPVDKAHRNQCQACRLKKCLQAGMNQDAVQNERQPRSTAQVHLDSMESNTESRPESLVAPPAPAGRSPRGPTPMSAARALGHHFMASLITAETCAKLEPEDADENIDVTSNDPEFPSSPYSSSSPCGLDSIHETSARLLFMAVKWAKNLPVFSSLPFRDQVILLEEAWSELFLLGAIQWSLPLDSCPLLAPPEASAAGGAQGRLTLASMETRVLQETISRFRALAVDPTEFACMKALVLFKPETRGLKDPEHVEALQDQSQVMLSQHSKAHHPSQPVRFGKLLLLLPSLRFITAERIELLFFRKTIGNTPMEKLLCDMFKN
PP5 primary = PP5 (human) phosphatase inhibition. inhibition, % at 6.7 µM. purified PP5c, OMFP substrate fluorescence. 0.18% of 320,000 active. P53041;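 active means inhibition above the campaign's mean inhibition across all tested compounds plus 3 SD, cut at about 9.5% in these data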;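 further: 0% = DMSO only and 100% = 100 µM cantharidin control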
PP1 inh = counter-screen for PP5 inhibitors: inhibitors of human PP1-alpha; P62136; purified PP1alpha, OMFP fluorescence; inhibition, % at 6.7 µM; 0.9% of 320,000 active; AID 2235;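 active means inhibition above the mean inhibition of all tested compounds plus 3 SD, computed separately for each screening campaign, cut at about 15% in these data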
Target sequence (P62136 whole entry, looked up): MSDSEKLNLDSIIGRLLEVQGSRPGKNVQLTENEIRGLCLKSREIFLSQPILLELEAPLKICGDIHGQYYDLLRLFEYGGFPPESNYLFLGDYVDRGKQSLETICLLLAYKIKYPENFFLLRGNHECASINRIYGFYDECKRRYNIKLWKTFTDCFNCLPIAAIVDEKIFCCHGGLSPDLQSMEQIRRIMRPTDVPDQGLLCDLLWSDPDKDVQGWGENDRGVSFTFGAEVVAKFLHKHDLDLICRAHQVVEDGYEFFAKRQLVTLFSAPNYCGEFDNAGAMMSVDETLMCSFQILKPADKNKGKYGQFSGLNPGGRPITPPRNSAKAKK
NR2E3 ag-2 = agonists of human nuclear receptor NR2E3. GST-NR2E3/biotin-RetCOR TR-FRET, 1536-well. inhibition of corepressor binding, % at 4.78 µM. 0.12% of 320,000 active;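 active means percent inhibition above the cutoff of mean plus 3 SD of all tested compounds, set per screening campaign, cut at about 20% in these data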;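 further: 0% = DMSO wells and 100% = biotin wells as full block of FRET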
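Test system: GST-NR2E3 and biotin-RetCOR proteins | Quantity: 1.35 nM GST-tagged NR2E3 final | Medium: Tris pH 7.5 | Also added: 7 nM biotin-RetCOR | Dosing: Compound at 4.8 µM, single dose | Timing: 5 h at 4 °C | Detection: Time-resolved FRET | Read-out basis: Percent inhibition | Benchmarks: Biotin wells as high control, 0.6% DMSO wells as low control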
NR2E3 ag conf = NR2E3 agonism confirmed in two-hybrid assay; shares compounds with NR2E3 ag-1; CHO-S mammalian two-hybrid NR2E3-NCOR, luciferase luminescence; inhibition, % at 3.98 µM; 51% of 2,300 active;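 active means average inhibition above a cutoff equal to the mean inhibition of all tested compounds plus one SD, cut at about 70% in these data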;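 further: 0% = DMSO in NR2E3 cells and 100% = DMSO in cells lacking NR2E3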
VP16 counter = GAL4-VP16 reporter inhibition in NR2E3 agonist counterscreen. CHO-S GAL4-VP16 luciferase reporter, luminescence. inhibition, % at 3.98 µM. 29% of 2,300 active. shares compounds with NR2E3 ag-1;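 active means mean inhibition above a cutoff equal to the average over all tested compounds plus one standard deviation, cut at about 70% in these data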;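 further: luciferase from a UAS reporter driven by GAL4-VP16 transactivation; 0% = DMSO with VP16-transfected cells and 100% = DMSO with cells lacking VP16; higher means less reporter light so more repression of VP16 activity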
Starred values were filed as active, the others as inactive; x = no result shown.

SMILES | NR2E3 ag-1 | PP5 primary | PP1 inh | NR2E3 ag-2 | NR2E3 ag conf | VP16 counter
CCN(C(=O)c1ccc(Cl)c(S(=O)(=O)Nc2c(C)n(C)n(-c3ccccc3)c2=O)c1)c1ccccc1 | -17.6 | x | x | x | x | x
NS(=O)(=O)c1ccc(NC(=S)NC2CC2)cc1 | 0.5 | -2.1 | 3.3 | 2.3 | x | x
CC1CC(=O)Nc2ccccc2N1C(=O)Cn1cnc2ccccc2c1=O (centres undefined) | -18.8 | -1.7 | -6.1 | 0.9 | x | x
COC(=O)c1[nH]c2cc(C)ccc2c1NC(=O)CN1CCN(c2ccccc2OC)CC1 | 12.1 | 5.3 | 4.0 | 4.0 | x | x
CCCCCc1ccc(OCCCC[n+]2ccccc2)c(CCCCC)c1 | -5.4 | -1.1 | 13.4 | -1.4 | x | x
O=c1c(-c2ccc(Br)cc2)coc2c(CN3CCCCC3)c(O)ccc12 | -48.6 | x | x | x | x | x
O=S(=O)(/C(=C\c1ccc(C(F)(F)F)cc1)c1nc2ccccc2[nH]1)c1ccccc1 | 91.3* | x | x | x | 95.9* | -12.4
CCN(CC)S(=O)(=O)c1cccc(C(=O)N/N=C/c2cc(OC)c(O)c(OC)c2)c1 | -10.2 | 1.3 | -0.2 | -0.5 | x | x
NC(=S)NN=C1c2ccccc2-c2ccccc21 | 72.2* | 2.3 | 3.7 | 3.5 | -3.6 | -10.9
COC(=O)Cc1c(C)c2ccc(OC3CCCCC3=O)c(C)c2oc1=O (centres undefined) | 72.0* | -1.6 | -7.7 | 0.2 | 40.0 | 42.0
CC(C)c1ccc(-c2nc(N3CCCCC3)[nH]c(=O)c2C#N)cc1 | -13.6 | 2.2 | 0.7 | 1.7 | x | x
COc1ccc(C(=O)Cn2c(C(C)=O)nc3ccccc32)cc1 | 63.0 | x | x | x | 15.1 | 7.8
CO/N=C/c1ccc(N2CCN(C(=O)c3ccc(Cl)cc3Cl)CC2)c([N+](=O)[O-])c1 | 76.1* | 8.6 | 0.4 | 0.6 | 91.2* | 76.4*
CCN(CC)S(=O)(=O)c1ccc(NC(=O)Nc2cccc(C(F)(F)F)c2)cc1 | 69.7 | 8.5 | 5.9 | 2.2 | 74.7* | 41.9
Cc1ccc(S(=O)(=O)NNC(=O)C2Cc3c(ccc4ccccc34)O2)cc1 (centres undefined) | 60.1 | 3.6 | -0.4 | 2.5 | 8.4 | 52.3
CCNC(=S)N/N=C/c1cccc(/C=N/NC(=S)NCC)c1 | 1.5 | 0.0 | -2.3 | 4.2 | x | x
Cc1cccc(Nc2nc(N3CCOCC3)nc(N3CCOCC3)n2)c1 | 56.9 | 1.1 | -1.2 | 2.3 | 55.6 | 29.5
CC(C)(C)c1ccc(C(=O)NNC(=O)c2cccc(Br)c2)cc1 | -10.2 | 0.7 | 0.8 | 0.7 | x | x
CCN(C[C@H]1N[C@@](CC)(C(=O)OC)[C@H]2C(=O)N(C)C(=O)[C@@H]12)C(=O)Nc1ccccc1 | -23.2 | x | x | x | x | x
Cc1cccc2c1N(CCCOc1ccc(C(C)(C)C)cc1)C(=O)C2=O | -0.2 | 2.6 | 14.4 | 0.6 | x | x
CC1CCN(CC(=O)Nc2ccc(S(=O)(=O)N3C(C)CCCC3C)cc2)CC1 (centres undefined) | -11.0 | 0.2 | -0.9 | -0.2 | x | x
O=C(CNc1ccccc1)N/N=C/c1ccc2c(c1)OCO2 | -14.6 | 3.0 | -0.9 | 1.9 | x | x
CCCCCCC(=O)N1C/C=C\C(c2ccc(OC)cc2)N(Cc2ccc(F)cc2)C(=O)C1 (centres undefined) | 60.3 | 3.2 | 2.2 | -1.8 | 61.3 | 43.1
Cc1cnc(NC(=O)CN2CCN(c3ccccn3)CC2)s1 | 63.6 | 3.5 | -2.8 | 0.0 | 93.9* | 16.5
CC1CC(C)CN(C(=O)COC(=O)c2ccc(S(=O)(=O)N(C)c3ccccc3)cc2)C1 (centres undefined) | 6.0 | x | x | x | x | x
SMILES | NR2E3 ag-1 | PP5 primary | PP1 inh | NR2E3 ag-2 | NR2E3 ag conf | VP16 counter
c1csc(CCNc2ncnc3sc4c(c23)CCC4)c1 | 93.3* | 1.9 | 4.8 | 0.2 | 97.7* | 87.0*
CCCCOCCCNC(=O)C[C@@H]1C[C@@]2(C(=O)OC)CCCCC=C2N(Cc2ccccc2)C1=O | -26.1 | x | x | x | x | x
Cc1ccc(NC2=C(N3CCCCC3)C(=O)c3ccccc3C2=O)cc1 | -52.2 | 8.9 | 5.0 | 3.1 | x | x
O=C(NCc1cccnc1)c1ccc(-c2ccc(F)c(F)c2)c2ccoc12 | 76.3* | x | x | x | 95.7* | 75.9*
O=c1c2ccccc2sn1-c1ccc(Cl)cc1 | 54.9 | x | x | x | -47.1 | -122.4
O=C(CN1CCc2cc3c(cc2C1)OCCCO3)Nc1c(F)cccc1F | 2.7 | -0.7 | 0.4 | 1.3 | x | x
Nc1nc(N)nc(-c2cc(O)ccc2O)n1 | 76.4* | -1.0 | -5.4 | -1.1 | 84.8* | 55.5
O=C(NCc1ccccc1F)c1ccc2c(c1)OCO2 | -23.8 | 1.6 | -3.0 | -0.2 | x | x
O=C(Nc1ccccc1C(=O)Nc1nnc(C(F)(F)F)s1)c1ccccc1Cl | 99.9* | 6.4 | 12.0 | 2.0 | 100.6* | 92.6*
CC(C)N1C(=O)S/C(=C/c2ccc(Sc3nc4ccccc4[nH]3)o2)C1=O | 42.8 | 2.1 | 4.2 | 5.1 | x | x
Nc1nc(-c2ccco2)c(-c2ccco2)s1 | -26.4 | -0.2 | 3.4 | 0.1 | x | x
O=C1C=CC(O)(c2cc(=O)c3c(O)cc(O)cc3o2)C=C1 | 47.5 | 1.4 | 4.4 | 1.6 | -53.9 | -39.8
CC(=O)Nc1ccc(NC(=O)c2ccc(N(C)S(=O)(=O)c3ccc(C)cc3)cc2)cc1 | -1.2 | -0.4 | 1.2 | -1.8 | x | x
COc1ccc(-c2nc(SCc3ccc(C#N)cc3)[nH]c(=O)c2C#N)cc1 | -18.8 | 0.8 | 1.5 | -2.8 | x | x
Cc1nc2ccc(NS(=O)(=O)c3cccc([N+](=O)[O-])c3)cc2s1 | 62.8 | x | x | x | 85.3* | 72.3*
O=C(Cn1cnc2ccccc21)Nc1ccc(SC(F)F)cc1 | 67.7 | 3.1 | 2.7 | 3.8 | 94.3* | 77.8*
Cc1cc(-c2nnc3n2N=C(c2ccccc2)CS3)n[nH]1 | 7.4 | -2.1 | -3.1 | 1.2 | x | x
CCOC(=O)/C(=C\c1c[nH]c2ccccc12)NC(C)=O | 37.8 | -1.6 | -1.9 | 2.0 | x | x
Cc1ccc2c(c1)[C@H]1[C@H](CO2)[C@H](c2ccccc2)[C@]2(C)C(=O)Nc3cc(F)ccc3C(=O)N12 | 1.5 | x | x | x | x | x
CC(C)c1ccc(S(=O)(=O)N(C)C2(C)CCS(=O)(=O)C2)cc1 (centres undefined) | 12.3 | 0.5 | -8.8 | 2.0 | x | x
C/C(=N\NC(=S)NCCc1ccccc1)c1ccc(C#N)cc1 | 20.4 | 0.2 | -1.2 | 0.7 | x | x
COc1cccc(C2C(C(=O)c3cccs3)=C(O)C(=O)N2CCN2CCOCC2)c1OC (centres undefined) | -8.0 | x | x | x | x | x
Cn1c2ccccc2c2nnc(SCC(=O)Nc3ccccc3F)nc21 | 6.9 | 0.8 | -5.7 | 10.1 | x | x
COc1ccc(NC(=O)c2ccc(-c3ccccc3)cc2)cc1NS(=O)(=O)c1ccc(F)cc1 | 68.8 | 4.0 | 0.7 | 0.3 | -4.8 | 21.1
CCc1nc2ccc(C(=O)NCCc3c[nH]c4ccccc34)cn2c1N(C)Cc1ccc(N(C)C)cc1 | 8.8 | x | x | x | x | x

Screens (PubChem)
